Active and inactive are the calls of the source.
Columns and labels:
Canis familiaris [1] = assay: Antiarrhythmic property ventricular effective refractory period(post drug) is compared to lidocaine(2) using doses(3 and 6 mg/kg); type: functional, Canis lupus familiaris, Heart
Summary of the method: (§1)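 Mongrel dogs (about 12–25 kg), 1–4 days after coronary occlusion infarction, under sodium pentobarbital (~30 mg/kg) with 12-lead ECG monitoring. Agents and lidocaine were given iv at 3 and 6 mg/kg. Programmed ventricular stimulation was applied at baseline, about 2–5 min after each dose, and at 30 min. SVT was defined as ≥250 beats/min lasting ≥30 s. Pre means drug-free; post means after dosing.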

Canis familiaris [2] = assay: (§2) Antiarrhythmic property A-V nodal conduction time(drug free) is compared to lidocaine(2) using doses(3 and 6 mg/kg); No effect; type: functional, organism-based; set-up: dose 6 mg/kg; conditions: Canis lupus familiaris; Heart; summary of the method: as §1
Canis familiaris [3] = assay: Antiarrhythmic property His-Purkinje conduction time(drug free) is compared to lidocaine(2) using doses(3 and 6 mg/kg); No effect; type: functional, organism-based; set-up: dose 6 mg/kg; conditions: Canis lupus familiaris; His-Purkinje system; summary of the method: as §1
Canis familiaris [4] = assay: Tested for antiarrhythmic property by measuring ability to decrease heart rate(post drug) is compared to Lidocaine using doses(3 and 6 mg/kg); No effect; type: functional, organism-based; set-up: dose 6 mg/kg; conditions: Canis lupus familiaris; summary of the method: as §1
Canis familiaris [5] = assay: Tested for antiarrhythmic property by measuring ability to decrease Mean blood pressure(post drug) is compared to Lidocaine using doses(3 and 6 mg/kg); type: functional, Canis lupus familiaris; summary of the method: as §1
Canis familiaris [6] = assay: Antiarrhythmic property is compared to lidocaine(2) using doses(3 and 6 mg/kg). Time required for the ventricular myocardium to undergo depolarization and repolarization ((post drug); No effect; type: functional, organism-based; set-up: dose 6 mg/kg; conditions: Canis lupus familiaris; summary of the method: as §1
Canis familiaris [7] = assay: Antiarrhythmic property His-Purkinje conduction time(post drug) is compared to lidocaine(2) using doses(3 and 6 mg/kg); No effect; type: functional, organism-based; set-up: dose 6 mg/kg; conditions: Canis lupus familiaris; His-Purkinje system; summary of the method: as §1
Canis familiaris [8] = assay: Antiarrhythmic property ventricular effective refractory period(drug free) is compared to lidocaine(2) using doses(3 and 6 mg/kg); type: functional, Canis lupus familiaris, Heart; summary of the method: as §1
Canis familiaris [9] = assay: Tested for antiarrhythmic property by measuring ability to decrease heart rate(drug free) is compared to Lidocaine using doses (3 and 6 mg/kg); No effect; type: functional, organism-based; set-up: dose 6 mg/kg; conditions: Canis lupus familiaris; summary of the method: as §1
Canis familiaris [10] = assay: Antiarrhythmic property A-V nodal conduction time(post drug) is compared to lidocaine(2) using doses(3 and 6 mg/kg); No effect; type: functional, organism-based; set-up: dose 6 mg/kg; conditions: Canis lupus familiaris; Heart; summary of the method: as §1
Canis familiaris [11] = assay: Antiarrhythmic property is compared to lidocaine(2) using doses(3 and 6 mg/kg). Time required for the ventricular myocardium to undergo depolarization and repolarization (drug free); No effect; type: functional, organism-based; set-up: dose 6 mg/kg; conditions: Canis lupus familiaris; summary of the method: as §1
Canis familiaris [12] = assay: Tested for antiarrhythmic property by measuring ability to decrease Mean blood pressure (drug free) is compared to Lidocaine using doses(3 and 6 mg/kg).; type: functional, Canis lupus familiaris; summary of the method: as §1
Canis familiaris [13] = assay: Antiarrhythmic property His-Purkinje conduction time(post drug) is compared to lidocaine(2) using doses(3 and 6 mg/kg) measures; type: functional, Canis lupus familiaris, His-Purkinje system
Summary of the method: (§3)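 Mongrel dogs (~12–25 kg), 1–4 days after coronary occlusion leaving a surviving epicardial rim, anesthetized with sodium pentobarbital (~30 mg/kg). 12-lead ECG monitored throughout. Agent given iv at 3 and 6 mg/kg. Parameters recorded before (drug free) and after dosing. Programmed electrical stimulation tested SVT inducibility (≥250 beats/min, ≥30 s) at baseline, ~2–5 min after each dose, and at 30 min.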

Canis familiaris [14] = assay: Antiarrhythmic property Mean blood pressure(post drug) is compared to Lidocaine using doses(3 and 6 mg/kg); type: functional, Canis lupus familiaris; summary of the method: as §3
Canis familiaris [15] = assay: Antiarrhythmic property Mean blood pressure (drug free) is compared to Lidocaine using doses(3 and 6 mg/kg).; type: functional, Canis lupus familiaris; summary of the method: as §3
Canis familiaris [16] = assay: Antiarrhythmic property Heart rate (post drug) is compared to Lidocaine using doses(3 and 6 mg/kg). system.; type: functional, Canis lupus familiaris; summary of the method: as §3
Canis familiaris [17] = assay: Antiarrhythmic property Nonsustained ventricular tachycardia is compared to lidocaine(2) using dose of (3 and 6 mg/kg); type: functional, Canis lupus familiaris, Heart; summary of the method: as §3
Canis familiaris [18] = assay: Antiarrhythmic property His-Purkinje conduction time(drug free) is compared to lidocaine(2) using doses(3 and 6 mg/kg) measures; type: functional, Canis lupus familiaris, His-Purkinje system; summary of the method: as §3
Canis familiaris [19] = assay: Antiarrhythmic property Heart rate (drug free) is compared to Lidocaine using doses (3 and 6 mg/kg).; type: functional, Canis lupus familiaris; summary of the method: as §3
Canis familiaris [20] = assay: as §2; type: functional, organism-based; set-up: dose 6 mg/kg; conditions: Canis lupus familiaris; Heart; summary of the method: as §3; remark: listed apart in the source
Canis familiaris [21] = assay: Antiarrhythmic property compared to lidocaine(2) using doses(3 and 6 mg/kg). Time required for the ventricular myocardium to undergo depolarization and repolarization ((post drug); No effect; type: functional, organism-based; set-up: dose 6 mg/kg; conditions: Canis lupus familiaris; summary of the method: as §1
Canis familiaris [22] = assay: Antiarrhythmic property His-Purkinje conduction time(post drug) is compared to lidocaine(2) using dose(3 and 6 mg/kg); No effect; type: functional, organism-based; set-up: dose 6 mg/kg; conditions: Canis lupus familiaris; His-Purkinje system; summary of the method: as §1
Canis familiaris [23] = assay: Antiarrhythmic property compared to lidocaine(2) using doses(3 and 6 mg/kg). Time required for the ventricular myocardium to undergo depolarization and repolarization (drug free); No effect; type: functional, organism-based; set-up: dose 6 mg/kg; conditions: Canis lupus familiaris; summary of the method: as §1
Canis familiaris [24] = assay: Antiarrhythmic property A-V nodal conduction time(post drug) is compared to lidocaine(2) using dose (3 and 6 mg/kg); No effect; type: functional, organism-based; set-up: dose 6 mg/kg; conditions: Canis lupus familiaris; Heart; summary of the method: as §3
Canis familiaris [25] = assay: Antiarrhythmic property ventricular effective refractory period(post drug) is compared to lidocaine(2) using doses(3 and 6 mg/kg); No effect; type: functional, organism-based; set-up: dose 6 mg/kg; conditions: Canis lupus familiaris; Heart; summary of the method: as §3
Canis familiaris [26] = assay: Antiarrhythmic property ventricular effective refractory period(drug free) is compared to lidocaine(2) using doses(3 and 6 mg/kg); No effect; type: functional, organism-based; set-up: dose 6 mg/kg; conditions: Canis lupus familiaris; Heart; summary of the method: as §3

CCN(CC)CC(=O)Nc1c(C)cccc1C [LIDOCAINE]
VERP (Canis familiaris [1]): 167 ms
AH interval (Canis familiaris [2]): inactive
HV interval (Canis familiaris [3]): inactive
HR (Canis familiaris [4]): inactive
MBP (Canis familiaris [5]): 84 mmHg
QT interval (Canis familiaris [6]): inactive
HV interval (Canis familiaris [7]): inactive
VERP (Canis familiaris [8]): 142 ms
HR (Canis familiaris [9]): inactive
AH interval (Canis familiaris [10]): inactive
QT interval (Canis familiaris [11]): inactive
MBP (Canis familiaris [12]): 105 mmHg

Cl.c1ccc(CN2CC3CSCC(C3)C2)cc1
HV interval (Canis familiaris [13]): 35 ms
MBP (Canis familiaris [14]): 105 mmHg
MBP (Canis familiaris [15]): 99 mmHg
HR (Canis familiaris [16]): 165 beats min-1
NSVT (Canis familiaris [17]): 3 mg/kg
HV interval (Canis familiaris [18]): 30 ms
HR (Canis familiaris [19]): 162 beats min-1

c1ccc(CN2CC3CN(CC4CC4)CC(C2)C32SCCS2)cc1
AH interval (Canis familiaris [20]): inactive
MBP (Canis familiaris [14]): 105 mmHg
HV interval (Canis familiaris [3]): inactive
MBP (Canis familiaris [15]): 105 mmHg
HR (Canis familiaris [16]): 148 beats min-1
QT (Canis familiaris [21]): inactive
NSVT (Canis familiaris [17]): 3 mg/kg
HV interval (Canis familiaris [22]): inactive
QT (Canis familiaris [23]): inactive
AH interval (Canis familiaris [24]): inactive
HR (Canis familiaris [19]): 148 beats min-1
VERP (Canis familiaris [25]): inactive
VERP (Canis familiaris [26]): inactive
